Data on two compounds can be found in ChEMBL document CHEMBL1156711, “Synthesis and cytotoxicity evaluation of some benzimidazole-4,7-diones as bioreductive anticancer agents” (Eur J Med Chem, 2008).

For experiment [1], the system named is HT-29. Kind of experiment: Cytotoxicity against human HT29 cells after 72 hrs by MTT assay. The experiment is classed as functional, cell-based. The conditions noted are these: HT-29, 72 h. An outline of the steps:
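HT29 grown in DMEM with 10% FBS and 2 mM L-glutamine at 37 °C, 5% CO2. Seeded at 3000 cells/well and treated 24 h later; vehicle 0.1% DMSO in PBS. MTT 0.5 mg/mL for 3 h, DMSO solubilization, OD 550 nm, triplicates, corrected for MTT blank and normalized to untreated. IC50 by Chou–Talalay median-effect plot.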
(Tetrazolium dyes change colour on reduction, which living cells bring about.)

The subject of experiment [2] is HT-29. As to the kind of experiment: Cytotoxicity against human HT29 cells after 72 hrs by MTT assay in presence of 2 uM dicoumarol. The experiment is classed as functional, cell-based. The conditions noted are these: HT-29, 72 h.

Bounds are passed on as bounds.

In the case of `CC1=C(C)C(=O)c2c(nc(CC(C)(C)[N+](=O)[O-])n2C)C1=O`, the half-inhibitory concentration (IC50) in the experiment on HT-29 [1] is above 100 µM.

Turning to `CO[C@@]12[C@H](COC(N)=O)C3=C(C(=O)C(C)=C(N)C3=O)N1C[C@@H]1N[C@@H]12` [MITOMYCIN], the results for the IC50 with HT-29 [2] and in the experiment with HT-29 [1] were 2.1 µM and 0.9 µM, respectively.

One may read the IC50 as the point on the concentration scale where inhibition reaches its midpoint.
